This is an account of results in ChEMBL document CHEMBL5038571, “Design and Synthesis of EZH2-Based PROTACs to Degrade the PRC2 Complex for Targeting the Noncatalytic Activity of EZH2” (J Med Chem, 2021).

pIC50: −log10 of the molar value. Activity calls are given as the source filed them. No cut-off for these calls is given here.

The target in test [1] is T1, Protein cereblon/Histone-lysine N-methyltransferase EZH2 (Homo sapiens) (UniProt Q15910+Q96SW2). Nature of the test: PROTAC activity at CRBN E3 ligase/EZH2 in PRC2 complex in human WSUDLCL2 cells assessed as induction of RbAp48 degradation at 1 uM incubated for 48 hrs by Western blot analysis relative to control. The test is classed as cell-based. Put shortly:
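WSU-DLCL-2 cells treated 48 h (1 μM for the single-concentration screen), lysed; SDS-PAGE, nitrocellulose transfer, 5% milk block, primary antibody 4 °C overnight, chemiluminescence. Bands quantified by densitometry, normalized to GAPDH, expressed relative to DMSO-treated cells; mean ± SD of three independent experiments, t-test.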

The target of test [2] is T1, Protein cereblon/Histone-lysine N-methyltransferase EZH2 (Homo sapiens). The test is described as follows: PROTAC activity at CRBN E3 ligase/EZH2 in PRC2 complex in human WSUDLCL2 cells assessed as downregulation of RbAp48 expression at 1 uM pretreated with EPZ6438 for 4 hrs followed by compound addition and measured after 48 hrs by Western blot analysis. The class given is cell-based. Put shortly:
(§1)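 WSU-DLCL-2 cells pretreated 4 h with the named inhibitor, then compound added and incubated a further 48 h. EZH2, SUZ12, EED and RbAp48 measured by western blot (nitrocellulose transfer, skim-milk block, primary antibody overnight at 4 °C, chemiluminescent detection).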

Test [3] concerns the target Polycomb protein SUZ12 (Homo sapiens) (UniProt Q15022). The test is described as follows: Binding affinity to SUZ12 in human WSUDLCL2 cells assessed as thermal stability by measuring shift in temperature at 60 uM pretreated with proteasome inhibitor MG132 for 1 hr followed by compound addition incubated for 2 hrs by cellular thermal shift based Western blot analysis. The class given is cell-based. The essentials: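 Cellular thermal shift: cells suspended at 1.5 × 10⁶/mL and pretreated with MG-132 (5 μM, 1 h), then given 60 μM compound for 2 h with a DMSO control. Cells were lysed in RIPA with cocktail for 1 h. Supernatant aliquots were heated 6 min at 45, 48, 51, 54, 57 and 60 °C and centrifuged 15 min. Soluble protein was immunoblotted; bands quantified by densitometry; three independent experiments.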
In general terms: A western blot detects proteins with antibodies after separation by electrophoresis.

Test [4] addresses T1, Protein cereblon/Histone-lysine N-methyltransferase EZH2 (Homo sapiens). Nature of the test: PROTAC activity at CRBN E3 ligase/EZH2 in PRC2 complex in human WSUDLCL2 cells assessed as induction of EZH2 degradation at 10 uM incubated for 48 hrs by Western blot analysis. The test is classed as cell-based.
In test [5] the test system is WSUDLCL2. The test is described as follows: Inhibition of PRC2 in human WSUDLCL2 cells assessed as suppression H3K27 dimethylation at 10 uM incubated for 48 hrs by Western blot analysis. The test is classed as cell-based. The essentials: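 Lysates run on SDS-PAGE and transferred to nitrocellulose. Membranes blocked with 5% skim milk for 2 h, primary antibody applied overnight at 4 °C, then secondary antibody and chemiluminescent detection of histone H3 methylation marks.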

Test [6] deals with T1, Protein cereblon/Histone-lysine N-methyltransferase EZH2 (Homo sapiens). Nature of the test: PROTAC activity at CRBN E3 ligase/EZH2 in PRC2 complex in human SU-DHL-6 cells assessed as induction of EZH2 degradation by measuring reduction in EZH2 protein level at 1 uM incubated for 48 hrs by Western blot analysis. The class given is cell-based. The essentials:
(§2)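 Cells cultured in DMEM or RPMI 1640 with 10% FBS and 1% penicillin-streptomycin, 37 °C, 5% CO2; exposed to 1 μM compound for 48 h. Lysates run on SDS-PAGE and transferred to nitrocellulose. Blocked 2 h in 5% skim milk, primary antibody overnight at 4 °C, then secondary antibody. Chemiluminescent detection of PRC2 subunits and H3K27me3.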

For test [7] the target is unchanged. Nature of the test: PROTAC activity at CRBN E3 ligase/EZH2 in PRC2 complex in human SU-DHL-6 cells assessed as induction of EED degradation by measuring reduction in EED protein level at 1 uM incubated for 48 hrs by Western blot analysis. The class given is cell-based. The essentials: as §2
For test [8] the target is unchanged. The test is described as follows: PROTAC activity at CRBN E3 ligase/EZH2 in PRC2 complex in human DU-145 cells assessed as reduction in H3K27me3 level at 1 uM incubated for 48 hrs by Western blot analysis. The test is classed as cell-based. The essentials:
(§3)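 Cancer cell lines exposed to 1 μM compound for 48 h. Lysates immunoblotted (SDS-PAGE, nitrocellulose, 5% milk block, primary antibody overnight at 4 °C) for EZH2, SUZ12, EED, RbAp48 and H3K27me3. Bands quantified by densitometry and normalized to GAPDH.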

Test [9] has the same target. Nature of the test: PROTAC activity at CRBN E3 ligase/EZH2 in PRC2 complex in human A2780 cells assessed as induction of SUZ12 degradation by measuring reduction in SUZ12 protein level at 1 uM incubated for 48 hrs by Western blot analysis. The test is classed as cell-based. The essentials:
as §3

For test [10] the target is unchanged. Nature of the test: PROTAC activity at CRBN E3 ligase/EZH2 in PRC2 complex in human WSUDLCL2 cells assessed as downregulation of SUZ12 expression at 1 uM pretreated with MG-132 for 4 hrs followed by compound addition and measured after 48 hrs by Western blot analysis. The class given is cell-based. The essentials:
as §1

Test [11] has the same target. Nature of the test: PROTAC activity at CRBN E3 ligase/EZH2 in PRC2 complex in human WSUDLCL2 cells assessed as downregulation of EED expression at 1 uM pretreated with MG-132 for 4 hrs followed by compound addition and measured after 48 hrs by Western blot analysis. The class given is cell-based. Put shortly: as §1
Test [12] shares this target. The test is described as follows: PROTAC activity at CRBN E3 ligase/EZH2 in PRC2 complex in human WSUDLCL2 cells assessed as increase in EZH2 ubiquitination at 1 uM measured after 48 hrs by co-immunoprecipitation assay. The class given is cell-based. Put shortly: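 WSU-DLCL-2 cells treated with 1 μM compound for 48 h and lysed in RIPA buffer. Lysates incubated with antibodies overnight at 4 °C, then 3 h with Protein G agarose beads at 4 °C. Proteins eluted in IP buffer and ubiquitination of the target probed by immunoblot.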

In test [13] the test system is WSUDLCL2. The test is described as follows: Upregulation of TNFRSF21 mRNA expression in human WSUDLCL2 cells at 1 uM incubated for 48 hrs by qRT-PCR analysis. The class given is functional, cell-based. The essentials:
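WSU-DLCL-2 or Pfeiffer cells treated 48 h. Trizol RNA extraction, reverse transcription, SYBR qPCR (95 °C 30 s; 40 cycles of 95 °C 6 s, 60 °C 20 s). mRNA normalized to DMSO-treated cells; mean ± SD of three independent experiments, t-test.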
(In general: Real-time PCR tracks product formation cycle by cycle.)

Test [14] deals with MDA-MB-468. Nature of the test: Downregulation of ARL6IP mRNA expression in human MDA-MB-468 cells at 10 uM incubated for 48 hrs by qRT-PCR analysis. The class given is functional, cell-based. Put shortly:
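Cells treated 48 h. Total RNA extracted with Trizol, reverse-transcribed, and SYBR RT-qPCR run: 95 °C 30 s, then 40 cycles of 95 °C 6 s and 60 °C 20 s. mRNA normalized to the DMSO-treated group. Mean SD of three independent experiments, t-test versus DMSO.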

The test system of test [15] is WSUDLCL2. Nature of the test: Antiproliferative activity against human WSUDLCL2 cells harboring EZH2-Y641F mutant assessed as inhibition of cell growth incubated for 3 to 7 days by optical microscopic analysis (Rvb= 4.92 uM). The class given is functional, cell-based.
In test [16] the test system is NCI-H1299. The test is described as follows: Antiproliferative activity against human NCI-H1299 cells harboring SWI/SNF mutant assessed as inhibition of cell growth at 10 uM treated for 9 days by optical microscopic analysis. The test is classed as functional, cell-based. As to conditions: time 9.0 day. Put shortly:
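Cells seeded at 5 × 10³ per well, grown 24 h, then exposed to compound at 10 μM for 9 days with medium refreshed. Cells were photographed and counted on days 1, 3, 5, 7 and 9. For lines 1-2, EZH2-targeting or control shRNA was induced in the cells. Mean SD of three independent experiments; t-test against control.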

T1 sequence (Q15910 whole entry, looked up): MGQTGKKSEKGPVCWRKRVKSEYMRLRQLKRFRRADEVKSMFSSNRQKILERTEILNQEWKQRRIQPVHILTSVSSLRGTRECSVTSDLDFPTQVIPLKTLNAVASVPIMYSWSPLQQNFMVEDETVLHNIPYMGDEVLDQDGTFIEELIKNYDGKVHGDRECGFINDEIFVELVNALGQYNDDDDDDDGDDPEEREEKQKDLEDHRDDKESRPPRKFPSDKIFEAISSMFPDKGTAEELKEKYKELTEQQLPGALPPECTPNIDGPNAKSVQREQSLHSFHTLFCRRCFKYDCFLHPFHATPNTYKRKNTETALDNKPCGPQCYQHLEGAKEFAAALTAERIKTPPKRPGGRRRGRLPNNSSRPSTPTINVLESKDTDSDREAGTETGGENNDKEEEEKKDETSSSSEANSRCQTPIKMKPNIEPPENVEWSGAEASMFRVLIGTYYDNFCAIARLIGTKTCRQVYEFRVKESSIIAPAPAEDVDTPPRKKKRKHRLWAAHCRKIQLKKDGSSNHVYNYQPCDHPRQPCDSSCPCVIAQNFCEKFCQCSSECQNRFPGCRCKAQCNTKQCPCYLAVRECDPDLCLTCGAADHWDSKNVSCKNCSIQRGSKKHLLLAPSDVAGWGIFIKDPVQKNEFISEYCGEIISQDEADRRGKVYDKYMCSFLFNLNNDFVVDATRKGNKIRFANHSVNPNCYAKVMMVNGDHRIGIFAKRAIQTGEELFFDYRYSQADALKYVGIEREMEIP
T1 sequence (Q96SW2 whole entry, looked up): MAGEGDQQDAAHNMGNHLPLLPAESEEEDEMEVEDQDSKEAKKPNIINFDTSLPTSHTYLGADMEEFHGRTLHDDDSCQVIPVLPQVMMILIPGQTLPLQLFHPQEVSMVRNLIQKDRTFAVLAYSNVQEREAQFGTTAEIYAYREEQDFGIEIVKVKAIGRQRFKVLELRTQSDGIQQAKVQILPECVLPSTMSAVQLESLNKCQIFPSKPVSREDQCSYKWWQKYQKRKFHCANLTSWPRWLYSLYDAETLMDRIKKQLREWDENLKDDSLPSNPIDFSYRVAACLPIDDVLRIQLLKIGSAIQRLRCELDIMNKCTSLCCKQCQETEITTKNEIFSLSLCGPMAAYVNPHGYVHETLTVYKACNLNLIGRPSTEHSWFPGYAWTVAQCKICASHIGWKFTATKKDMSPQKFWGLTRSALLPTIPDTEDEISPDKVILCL
Chain of Polycomb protein SUZ12 (Homo sapiens) (Q15022 whole entry): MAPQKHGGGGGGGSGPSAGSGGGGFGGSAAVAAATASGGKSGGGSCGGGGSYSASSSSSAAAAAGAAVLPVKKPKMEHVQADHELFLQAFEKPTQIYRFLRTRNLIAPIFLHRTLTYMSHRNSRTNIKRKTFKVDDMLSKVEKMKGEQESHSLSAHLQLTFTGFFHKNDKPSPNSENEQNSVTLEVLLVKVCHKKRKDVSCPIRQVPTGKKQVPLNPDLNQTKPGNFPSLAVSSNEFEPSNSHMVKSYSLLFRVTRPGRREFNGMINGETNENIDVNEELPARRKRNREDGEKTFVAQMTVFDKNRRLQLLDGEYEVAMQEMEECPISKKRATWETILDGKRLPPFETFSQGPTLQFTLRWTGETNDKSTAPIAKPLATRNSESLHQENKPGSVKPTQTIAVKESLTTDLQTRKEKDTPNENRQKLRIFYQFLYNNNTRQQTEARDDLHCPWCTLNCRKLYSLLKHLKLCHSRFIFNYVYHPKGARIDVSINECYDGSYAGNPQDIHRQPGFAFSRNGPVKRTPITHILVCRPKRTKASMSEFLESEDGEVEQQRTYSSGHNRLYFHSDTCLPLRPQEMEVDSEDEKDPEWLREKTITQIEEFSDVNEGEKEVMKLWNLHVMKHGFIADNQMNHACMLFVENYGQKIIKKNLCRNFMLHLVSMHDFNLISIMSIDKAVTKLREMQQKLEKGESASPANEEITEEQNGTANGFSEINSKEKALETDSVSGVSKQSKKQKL

By pIC50 is commonly meant the negative decadic logarithm of the IC50, by convention in mol/L. As for `CCN(c1cc(-c2ccc(CN3CCN(CCCCCCCOc4cccc5c4C(=O)N(C4CCC(=O)NC4=O)C5=O)CC3)cc2)cc(C(=O)NCc2c(C)cc(C)[nH]c2=O)c1C)C1CCOCC1` (stereo unspecified), the Activity in test [1] came to 74%. Moreover, the outcome in [2], in test [3], in test [4], in test [10] and in [11] was inactive. The inhibition entry in test [5] is “Active”. Besides, the outcome in test [6], in [7], in test [8], in test [9], in [12] and in test [13] was Active. The result in test [14] and in test [16] was Active. Moreover, the pIC50 in test [15] is 5.43.
